Compound activity deposited in PubChem by several laboratories.
Hits are enriched below; roughly 2.6% of the tested compounds scored in any of these assays.
SENP7 block – inhibitors of human SENP7 protease. Q9BQF6. recombinant SENP7, Z-RLRGG-aminoluciferin luminescence, 40 min. inhibition, % at 5 µM. 330,000 tested, 1.5% active. AID 434973;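 active = inhibition above about 50% at the single test dose, limit read from the data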;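 also: plate controls were DMSO with enzyme for no effect and no enzyme buffer wells for full effect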
Target sequence (Q9BQF6 706-1050 limits assumed): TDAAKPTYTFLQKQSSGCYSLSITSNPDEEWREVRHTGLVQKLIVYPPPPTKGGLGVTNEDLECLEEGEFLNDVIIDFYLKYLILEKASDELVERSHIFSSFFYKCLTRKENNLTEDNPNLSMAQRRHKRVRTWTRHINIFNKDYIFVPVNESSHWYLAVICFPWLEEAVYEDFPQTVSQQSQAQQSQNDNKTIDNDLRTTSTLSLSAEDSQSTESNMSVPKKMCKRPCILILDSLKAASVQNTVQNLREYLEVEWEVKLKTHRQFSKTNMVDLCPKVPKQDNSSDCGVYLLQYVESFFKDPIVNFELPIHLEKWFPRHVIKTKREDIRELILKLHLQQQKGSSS
Platelet DG rel – modulates dense granule release in human platelets; human platelet-rich plasma, SFLLRN dense granule ATP release, luminescence; inhibition, %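 (compounds screened at 7.5 µM in platelet-rich plasma)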; 300,000 tested, 0.22% active; AID 1663;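 active = mean replicate score, as percent of positive control, at or above 50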
SENP6 inh – inhibitors of human SENP6 protease. Q9GZR1. Recombinant SENP6 catalytic domain, aminoluciferin luminescence. inhibition, % at 10 µM. 330,000 tested, 1.8% active;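 active = inhibition above about 50% at the single tested dose, limit read from the data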;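 also: plate controls were DMSO wells with enzyme for no effect and DMSO wells lacking enzyme for full effect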
SENP1 FRET inh – inhibitors of human SENP1 SUMO protease catalytic domain. recombinant SENP1 catalytic domain, CyPet-SUMO1-YPet FRET cleavage. Q9P0U3. 360,000 tested, 0.21% active. inhibition, % at 10 µM;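 active = inhibition at least 30% at 10 µM, raw YFP signal under a set limit, fluorescence ratio 0.5 to 1.5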;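 also: 0% = enzyme with DMSO and 100% = no enzyme wells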
Target sequence (Q9P0U3 419-644 limits assumed): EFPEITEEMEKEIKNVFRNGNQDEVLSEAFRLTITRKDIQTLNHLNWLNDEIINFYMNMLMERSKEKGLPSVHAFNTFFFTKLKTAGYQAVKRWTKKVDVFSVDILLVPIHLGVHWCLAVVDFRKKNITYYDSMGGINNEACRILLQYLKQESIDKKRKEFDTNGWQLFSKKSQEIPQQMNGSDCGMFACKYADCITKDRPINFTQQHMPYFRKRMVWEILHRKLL
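Assay system – human recombinant His6-tagged SENP1 catalytic domain enzyme · Input – SENP1 enzyme, 20 pM final · Buffer or medium – Tris pH 8 buffer plus EDTA, NaCl, BME, BSA, NP40, catalase · Schedule – 50 min reaction at room temperature · Technique – FRET read of cyan and yellow fluorescence · Control set – no-enzyme wells low, DMSO-plus-enzyme wells high control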
SENP8 block-1 – SENP8 protease inhibition; purified SENP8, Z-RLRGG-aminoluciferin cleavage, luminescence; inhibition, % at 10 µM; Q96LD8; 330,000 tested, 1.2% active; in the data active = inhibition above about 50%
SENP8 block-2 – blocks human SENP8 cleavage of Nedd8 substrate; Q96LD8; recombinant SENP8, Nedd8 substrate fluorescence; inhibition, % at 20 µM; 360,000 tested, 0.64% active; AID 602440; in the data active = inhibition mostly above about 40%, no sharp cut-off; inactive = mostly below about 27%
SENP8 confirm – confirmation of human SENP8 protease inhibitors; shares compounds with SENP7 block; Recombinant SENP8, Z-RLRGG-aminoluciferin luminescence, 60 min; inhibition, % at 12.5 µM; 6,200 tested, 40% active; AID 488912;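 active = mean inhibition across replicates above about 50%, limit read from the data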
SENP6 confirm – confirmation of human SENP6 protease inhibitors; shares compounds with SENP7 block; recombinant SENP6, Z-RLRGG-aminoluciferin luminescence; inhibition, % at 12.5 µM; 6,200 tested, 58% active; AID 488915
SENP7 confirm – human SENP7 inhibition, confirmed; recombinant SENP7, Z-RLRGG-aminoluciferin luminescence, 40 min; inhibition, % at 12.5 µM; shares compounds with SENP7 block; AID 488917; 6,200 tested, 69% active
Casp3 select – caspase-3 inhibition (SENP selectivity assay); AID 488918; 6,200 tested, 60% active; shares compounds with SENP7 block; inhibition, % at 12.5 µM; purified caspase-3, Z-DEVD-aminoluciferin luminescence, 60 min;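 active = mean inhibition above about 50%, limit read from the data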;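 also: plate controls were enzyme with DMSO for no effect and wells without caspase-3 for full effect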
SENP luc ctr – luminescence interference (SENP counter-screen); shares compounds with SENP7 block; Pre-incubated SENP8/Z-RLRGG-aminoluciferin, luciferase luminescence interference; inhibition, % at 12.5 µM; 6,200 tested, 39% active; AID 488919;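 active = mean inhibition above about 50% when retested at one dose, limit read from the data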;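 also: plate controls were DMSO wells with completed reaction for no effect and substrate without enzyme for full effect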
Starred values were filed as active, the others as inactive; i = inactive; . = no result shown.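 The calls were made as follows, unless noted: active = mean inhibition above about 50% in the one-dose retest (limit read from the data); inactive = the rest.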

SMILES | SENP7 block | Platelet DG rel | SENP6 inh | SENP1 FRET inh | SENP8 block-1 | SENP8 block-2 | SENP8 confirm | SENP6 confirm | SENP7 confirm | Casp3 select | SENP luc ctr
Cc1cc(C)nc(SCc2ccc(Br)cc2)n1 | 60* | 4 | -23 | 2 | -13 | 0 | -22 | -12 | 3 | 0 | 2
O=C(Nc1ccc2c(c1)OCO2)c1cccs1 | 48 | 10 | 65* | 3 | 16 | 0 | 49 | 42 | 72* | 74* | 55*
CCn1cc(Br)c(C(=O)Nc2ccc(C(=O)OC(C)C)cc2)n1 | 6 | 11 | 17 | 1 | 10 | 4 | . | . | . | . | .
O=C1C(c2ccccc2)=[N+]([O-])c2ccccc21 | 45 | 7 | 64* | 3 | 23 | i | 55* | 69* | 75* | 61* | 27
O=C(Nc1ccc2ccccc2c1)c1ccc(Cl)cc1Cl | 85* | -10 | 68* | 3 | 55* | 18 | 0 | 54* | 50* | 55* | 10
COC(=O)COc1ccc2cc(-c3ccccc3)c(=O)oc2c1 | 50 | 20 | 55* | -27 | 34 | -400 | 16 | 44 | 7 | 23 | 2
CCCn1c(=S)[nH]c2cc(C(=O)N3CCN(C)CC3)ccc2c1=O | . | . | . | 2 | . | 9 | . | . | . | . | .
c1cncc(-c2nc3c(ccc4ccccc43)[nH]2)c1 | -4 | -4 | -12 | -12 | -4 | -303 | . | . | . | . | .
OC(c1ccccc1)c1nc(-c2cc3ccccc3o2)cs1 (stereo not given) | . | . | . | 1 | . | -14 | . | . | . | . | .
O=C1CCC(=O)N1c1ccc(-c2nc3sc4c(c3c(=O)o2)CCC4)cc1 | -15 | -4 | -45 | -21 | -20 | -22 | . | . | . | . | .
c1ccc2c(Nc3nnc(-c4ccncc4)s3)cccc2c1 | 3 | 12 | 61* | -2 | 46 | -105 | 15 | 51* | 81* | 48 | 5
CC(c1nccs1)N(C)C(=O)c1ccc(OC2CCN(CCc3ccccc3)CC2)cc1 (stereo not given) | -5 | -4 | -9 | -5 | 1 | 4 | . | . | . | . | .
COCCn1c(C)cc(C2=NNC(=NC3CC3)SC2)c1C | 7 | 82* | 75* | 0 | 82* | 5 | 95* | 96* | 101* | 98* | 68*
O=C(NC1=NCCS1)c1csc2ccccc12 | 73* | 0 | 81* | 1 | 60* | -1 | 4 | 68* | 89* | 78* | 74*
Cc1cc(C)n(C(C)CC(=O)N2CCc3ccccc32)n1 (stereo not given) | -12 | -12 | -22 | 1 | -14 | 0 | . | . | . | . | .
Cn1cccc1/C=N/NC(=O)c1cc2ccccc2cc1O | 48 | 25 | 59* | 12 | 49 | -207 | 56* | 54* | 84* | 68* | 2
CCc1ccc(/C=C2/C(=O)N(c3ccccc3)C(=S)N2CC(=O)OC)s1 | 10 | 2 | 5 | -26 | 5 | 20 | . | . | . | . | .
O=C(N/N=C/c1ccccc1)c1[nH]ncc1Br | 95* | 40 | 91* | 0 | 86* | 6 | 89* | 88* | 98* | 95* | 40
O=C(NC1=NCCS1)c1cc(Cl)ccc1Cl | 1 | -1 | -6 | 1 | -5 | 15 | . | . | . | . | .
COC(=O)c1sc(NC(=S)NC(=O)c2ccccc2)nc1C | 12 | -4 | 37 | -1 | 8 | 18 | . | . | . | . | .
CC(=O)Nc1cccc(NC(=O)c2ccccc2Cl)c1 | . | . | . | 2 | . | -2 | . | . | . | . | .
O=C(NCC1CCCO1)c1ccc(Br)s1 (stereo not given) | -2 | 0 | 6 | 2 | 4 | 1 | . | . | . | . | .
CC(C)C(=O)NC(=S)Nc1ccc(S(=O)(=O)N(C)C)cc1 | -2 | 4 | -10 | 2 | -1 | 30 | . | . | . | . | .
CCc1ccc(/C=C2\SC(=S)N(CCCC(=O)Nc3ccc(C(=O)O)cc3)C2=O)cc1 | 83* | 1 | 92* | 5 | 94* | 19 | 93* | 97* | 98* | 77* | 55*
Cn1cc(Cl)c(C(=O)Nc2nc3ccc(Cl)cc3s2)n1 | 95* | 8 | 68* | 1 | 48 | -18 | 28 | 44 | 67* | 55* | 8
SMILES | SENP7 block | Platelet DG rel | SENP6 inh | SENP1 FRET inh | SENP8 block-1 | SENP8 block-2 | SENP8 confirm | SENP6 confirm | SENP7 confirm | Casp3 select | SENP luc ctr
Cn1ccc(C(=O)Nc2ccc(Br)cc2Br)n1 | 39 | -6 | 66* | -1 | 38 | 12 | 43 | 44 | 65* | 54* | 20
COc1ccccc1CNc1ncnc2nc[nH]c12 | -5 | -12 | -16 | -7 | -5 | 6 | . | . | . | . | .
C=CCNC(=O)C1CC(=O)N(c2ccc(OCc3ccc(F)cc3)cc2)C1 (stereo not given) | 91* | 18 | 92* | 2 | 79* | 8 | 65* | 86* | 96* | 88* | 23
Cc1ccc(-n2c(C)cc(-c3csc(N)n3)c2C)cc1 | 2 | -4 | 8 | 0 | 0 | 4 | . | . | . | . | .
OCC1OC(Oc2c[nH]c3ccccc23)C(O)C(O)C1O (stereo not given) | 13 | -2 | -1 | -2 | -3 | -220 | . | . | . | . | .
O=C(COC(=O)c1ccccc1[N+](=O)[O-])c1ccc(C2CCCCC2)cc1 | 98* | 3 | 90* | -2 | 89* | 12 | 12 | 77* | 52* | 79* | 16
O=C(NCc1ccccc1)c1c(F)c(F)c(F)c(F)c1F | 9 | . | -1 | 0 | 52* | 16 | -3 | 0 | -5 | -1 | -3
COc1cccc(/C=N/NC(=O)c2ccccc2NC(=O)c2ccco2)c1OC | 0 | -8 | -13 | -4 | -7 | -48 | . | . | . | . | .
Cc1nc2ccc(-c3nc4cc(N)ccc4o3)cc2[nH]1 | 77* | 22 | 46 | -32 | 54* | -276 | 2 | 78* | 96* | 90* | 58*
